Reference: ChEMBL document CHEMBL4400527, “Development of bioactive gemcitabine-D-Lys6-GnRH prodrugs with linker-controllable drug release rate and enhanced biopharmaceutical profile” (Eur J Med Chem, 2019)

Columns and labels:
[1] = Cmax in human DU145 cells assessed per million cells at 10 uM measured after 4 hrs by LC-MS/MS analysis; type: ADME, cell-based; design: dose 10 uM; conditions: du-145, 4 h
Procedure, shortened: (§1)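 DU145 cells seeded at 2 x 10⁶ cells/well and exposed to 10 µΜ compound for 1, 4 or 8 h. Medium removed, cells washed twice with ice-cold PBS, lysed in ice-cold MeCN-water (3:2) by scraping, then vortexed, sonicated and spun 3 min at 16,060 g. Conjugate, gemcitabine and dFdU quantified per 10⁶ cells.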

[2] = Stability of the compound in RPMI medium assessed as compound degradation at 1 uM measured <24 hrs by LC-MS/MS analysis; type: physicochemical; conditions: read-out: Drug degradation
Procedure, shortened: (§2)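 Conjugates at 1 µΜ incubated at 37 °C in RPMI with 10% FBS and 1% P/S. Triplicate samples taken at 0, 1, 2, 4, 8, 24, 48 and 72 h, mixed with initial mobile phase, stored at -80 °C. Analysed by LC-MS/MS.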

[3] = Prodrug activation in human DU145 cells assessed as dFdU release at 10 uM measured after 8 hrs by LC-MS/MS analysis; type: cell-based; conditions: du-145, 8 h; procedure, shortened: as §1
PC-3 = assay: Antiproliferative activity against human PC3 cells measured after 72 hrs by MTT assay; type: functional, cell-based; conditions: PC-3, 72 h
Procedure, shortened: (§3)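 Cells (RPMI for DU145, PC3, MDA-MB-231; DMEM for MCF7; 10% FBS, 37 °C, 5% CO₂) plated at 5 x 10³/well. After 24 h, medium replaced with compound at 10-40,000 nM for 72 h. MTT 0.3 mg/mL in PBS for 3 h, formazan dissolved in DMSO, OD at 570 nm with 690 nm reference. IC50 from four-parameter logistic fit; three experiments in triplicate.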

MCF7 = assay: Antiproliferative activity against human MCF7 cells measured after 72 hrs by MTT assay; type: functional, cell-based; conditions: MCF7, 72 h; procedure, shortened: as §3
[4] = molecular target: T1, Gonadotropin-releasing hormone receptor (Homo sapiens, UniProt P30968); assay: Displacement of [125I]-D-Tyr6-His5-GnRH from recombinant human GnRH receptor expressed in HEK293 cell membrane measured after 16 to 19 hrs by gamma counting method; type: cell membranes
T1 sequence (P30968 whole entry): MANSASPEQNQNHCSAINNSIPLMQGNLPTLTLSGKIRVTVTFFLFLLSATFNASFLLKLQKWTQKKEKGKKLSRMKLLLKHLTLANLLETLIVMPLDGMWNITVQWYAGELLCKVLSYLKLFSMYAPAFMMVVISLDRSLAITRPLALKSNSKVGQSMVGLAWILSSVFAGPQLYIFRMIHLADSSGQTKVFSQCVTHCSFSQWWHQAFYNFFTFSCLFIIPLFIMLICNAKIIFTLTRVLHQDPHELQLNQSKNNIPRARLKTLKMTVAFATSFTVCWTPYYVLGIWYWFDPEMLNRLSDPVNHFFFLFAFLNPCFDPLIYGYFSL
Procedure, shortened: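 Membranes from HEK 293 cells stably expressing human GnRH-R were incubated with 100,000-120,000 cpm [¹²⁵I]-D-Tyr⁶-His⁵-GnRH plus increasing conjugate concentrations. Buffer was 25 mM HEPES, 1 mM CaCl₂, 10 mM MgCl₂, 0.5% BSA, pH 7.4, final volume 0.2 mL, 4 °C for 16-19 h. Samples filtered on PEI-soaked GF/C, washed with ice-cold Tris-HCl and gamma counted. Nonspecific binding defined with 1000 nM triptorelin.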

[5] = Prodrug activation in human plasma assessed as gemcitabine release at 1 ug/ml measured up to 4 hrs by LC-MS/MS analysis; type: cell-free
Procedure, shortened: (§4)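 Human plasma spiked with conjugate at 1 µg/mL. Triplicate 50 µL samples taken at 0, 0.08, 0.5, 1 and 4 h, mixed with 150 µL acetonitrile and stored at -80 °C. Intact conjugate and released gemcitabine followed.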

MDA-MB-231 = assay: Antiproliferative activity against human MDA-MB-231 cells measured after 72 hrs by MTT assay; type: functional, cell-based; conditions: MDA-MB-231, 72 h; procedure, shortened: as §3
[6] = AUC (1 to 8 hrs) in human DU145 cells assessed per million cells at 10 uM by LC-MS/MS analysis; type: ADME, cell-based; design: time 1-8 hr, dose 10 uM; conditions: du-145, 10 µM; procedure, shortened: as §1
[7] = Stability of the compound in human plasma at 1 ug/ml measured up to 4 hrs by LC-MS/MS analysis; type: ADME, cell-free; procedure, shortened: as §4
DU-145 = assay: Antiproliferative activity against human DU145 cells measured after 72 hrs by MTT assay; type: functional, cell-based; conditions: DU-145, 72 h; procedure, shortened: as §3
[8] = Prodrug activation in C57BL/6N mouse blood assessed as gemcitabine release at 10 mg/kg, ip measured after 30 mins by LC-MS/MS analysis; type: organism-based; conditions: in vivo, 0.5 h
Procedure, shortened: (§5)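 Male C57BL/6N mice, 8-12 weeks old, fasted overnight (n = 5/group), given conjugate 10 mg/kg (6.3 µmol/kg) IP in saline. Serial tail bleeds of 10 µL at 0.25, 0.5, 1, 2, 4, 6 and 8 h into 0.1 M citric acid, pH 4.5. Stored at -80 °C, processed by protein precipitation and evaporation. Conjugate, gemcitabine and dFdU measured.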

[9] = Prodrug activation in C57BL/6N mouse blood assessed as gemcitabine release at 10 mg/kg, ip measured up to 8 hrs by LC-MS/MS analysis; type: organism-based; conditions: in vivo; procedure, shortened: as §5
[10] = Prodrug activation in C57BL/6N mouse blood assessed as dFdU release at 10 mg/kg, ip measured after 1 hr by LC-MS/MS analysis; type: organism-based; conditions: in vivo; procedure, shortened: as §5
[11] = Prodrug activation in human DU145 cells assessed as gemcitabine release at 10 uM measured after 8 hrs by LC-MS/MS analysis; type: cell-based; conditions: du-145, 8 h; procedure, shortened: as §1
[12] = Drug level in C57BL/6N mouse blood at 10 mg/kg, ip measured after 30 mins by LC-MS/MS analysis; type: ADME, organism-based; conditions: whole blood, read-out: Drug uptake; procedure, shortened: as §5
[13] = Stability of the compound in RPMI medium at 1 uM measured after 72 hrs by LC-MS/MS analysis; type: physicochemical; procedure, shortened: as §2
[14] = Drug level in C57BL/6N mouse blood at 10 mg/kg, ip measured after 15 mins by LC-MS/MS analysis; type: ADME, organism-based; conditions: whole blood, read-out: Drug uptake; procedure, shortened: as §5
[15] = Prodrug activation in C57BL/6N mouse blood assessed as dFdU release at 10 mg/kg, ip measured up to 8 hrs by LC-MS/MS analysis; type: organism-based; conditions: in vivo; procedure, shortened: as §5

Cmax [1] | degraded at 24 h, 1 µM [2] | Drug metabolism [3] | IC50 (PC-3) | IC50 (MCF7) | IC50 [4] | Drug metabolism [5] | IC50 (MDA-MB-231) | AUC [6] | Stability [7] | IC50 (DU-145) | Drug metabolism [8] | Drug metabolism [9] | Drug metabolism [10] | Drug metabolism [11] | concentration at 0.5 h [12] | Stability [13] | concentration at 0.25 h [14] | Drug metabolism [15] | SMILES
8 ng/10^6 cells | 100% | Metabolite_Notdetected | 937 nM | 55.5 nM | 2.4 nM | Metabolite_Detected | 2390 nM | 38.6 ng/10^6 cells × hr | Unstable | 684 nM | 300 ng/mL | Metabolite_Detected | 500 ng/mL | Metabolite_Detected | – | – | – | – | CC(C)C[C@H](NC(=O)[C@@H](CCCCNC(=O)CCCCCNC(=O)CCC(=O)OC[C@H]1O[C@@H](n2ccc(N)nc2=O)C(F)(F)[C@@H]1O)NC(=O)[C@H](Cc1ccc(O)cc1)NC(=O)[C@H](CO)NC(=O)[C@H](Cc1c[nH]c2ccccc12)NC(=O)[C@H](Cc1cnc[nH]1)NC(=O)[C@@H]1CCC(=O)N1)C(=O)N[C@@H](CCCNC(=N)N)C(=O)N1CCC[C@H]1C(=O)NCC(N)=O
– | – | – | 416 nM | 38 nM | – | – | 1570 nM | – | – | 213 nM | – | – | – | – | 3 ng/mL | – | – | – | Nc1ccn([C@@H]2O[C@H](CO)[C@@H](O)C2(F)F)c(=O)n1 [GEMCITABINE]
– | – | Metabolite_Notdetected | > 40000 nM | 621 nM | 0.69 nM | Metabolite_Notdetected | > 40000 nM | 62.8 ng/10^6 cells × hr | Stable | > 40000 nM | – | – | – | Metabolite_Notdetected | 4000 ng/mL | Stable | 4000 ng/mL | Metabolite_Notdetected | CC(C)C[C@H](NC(=O)[C@@H](CCCCNC(=O)OC[C@H]1O[C@@H](n2ccc(N)nc2=O)C(F)(F)[C@@H]1O)NC(=O)[C@H](Cc1ccc(O)cc1)NC(=O)[C@H](CO)NC(=O)[C@H](Cc1c[nH]c2ccccc12)NC(=O)[C@H](Cc1cnc[nH]1)NC(=O)[C@@H]1CCC(=O)N1)C(=O)N[C@@H](CCCNC(=N)N)C(=O)N1CCC[C@H]1C(=O)NCC(N)=O
– | – | – | > 40000 nM | > 40000 nM | 10.5 nM | – | > 40000 nM | – | – | > 40000 nM | – | – | – | – | – | – | – | – | CC(C)C[C@H](NC(=O)[C@@H](CCCCN)NC(=O)[C@H](Cc1ccc(O)cc1)NC(=O)[C@H](CO)NC(=O)[C@H](Cc1c[nH]c2ccccc12)NC(=O)[C@H](Cc1cnc[nH]1)NC(=O)[C@@H]1CCC(=O)N1)C(=O)N[C@@H](CCCNC(=N)N)C(=O)N1CCC[C@H]1C(=O)NCC(N)=O
15 ng/10^6 cells in 4 h | – | Metabolite_Notdetected | > 40000 nM | 449 nM | 0.11 nM | Metabolite_Notdetected | > 40000 nM | 88.7 ng/10^6 cells × hr | Stable | 9760 nM | – | – | – | Metabolite_Notdetected | 5000 ng/mL | Stable | 4000 ng/mL | Metabolite_Notdetected | CC(C)C[C@H](NC(=O)[C@@H](CCCCNC(=O)O[C@@H]1[C@@H](CO)O[C@@H](n2ccc(N)nc2=O)C1(F)F)NC(=O)[C@H](Cc1ccc(O)cc1)NC(=O)[C@H](CO)NC(=O)[C@H](Cc1c[nH]c2ccccc12)NC(=O)[C@H](Cc1cnc[nH]1)NC(=O)[C@@H]1CCC(=O)N1)C(=O)N[C@@H](CCCNC(=N)N)C(=O)N1CCC[C@H]1C(=O)NCC(N)=O
